In data set [1] the target is T1, Melanin-concentrating hormone receptor 1 (Homo sapiens, UniProt Q99705). In words: Antagonist activity at human MCHR1 expressed in CHO-K1 cells assessed as inhibition of MCH peptide mediated response measuring [3H]inositol phosphate production by IP3-SPA-YSI assay. It counts as functional, cell-based.
Data set [2] concerns the target T1, Melanin-concentrating hormone receptor 1. In words: biochemical. Type of data set: cell-based, CHO-K1.
Data set [3] can be described thus: Solubility of the compound in 5% DMSO and 95% PBS after overnight incubation using plate shaker. It counts as physicochemical. An outline of the steps: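 A 10 mM DMSO stock was diluted into PBS to a final 500 µM (5% DMSO). The mix was left to precipitate overnight at RT on a plate shaker, then centrifuged. Supernatant absorbance was read at 260, 280 and 620 nm. Solubility is the absorbance ratio of PBS supernatant to an acetonitrile reference (100 and 500 µM). The 620 nm reading was used to exclude visible contamination.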

The nature of data set [4]: Metabolic stability in human liver microsomes assessed as compound remaining at 10 uM after 30 mins by HPLC analysis. The settings on record: read-out: Stability. It counts as ADME, Microsome. An outline of the steps:
(§1)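 Compound at 10 µM was incubated with 1 mg/ml mouse or pooled human liver microsomes in 0.1 M phosphate buffer, pH 7.4. Reaction was started with NADPH and run 30 min at 37 °C. Result is % parent remaining.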
For orientation: Liver microsomes are a subcellular fraction often used to study metabolism.

Data set [5] is described as follows: Metabolic stability in mouse liver microsomes assessed as compound remaining at 10 uM after 30 mins by HPLC analysis. The settings on record: read-out: Stability. Type of data set: ADME, Microsome. Summed up:
as §1

The mark [6] stands for this setting: 5% DMSO and 95% PBS, read-out: solubility.

pIC50: −log10 of the molar value. Values after ≈ are worked out from the molar mass of the structure shown. Some results are limits rather than exact numbers.

T1 sequence (Q99705 whole entry): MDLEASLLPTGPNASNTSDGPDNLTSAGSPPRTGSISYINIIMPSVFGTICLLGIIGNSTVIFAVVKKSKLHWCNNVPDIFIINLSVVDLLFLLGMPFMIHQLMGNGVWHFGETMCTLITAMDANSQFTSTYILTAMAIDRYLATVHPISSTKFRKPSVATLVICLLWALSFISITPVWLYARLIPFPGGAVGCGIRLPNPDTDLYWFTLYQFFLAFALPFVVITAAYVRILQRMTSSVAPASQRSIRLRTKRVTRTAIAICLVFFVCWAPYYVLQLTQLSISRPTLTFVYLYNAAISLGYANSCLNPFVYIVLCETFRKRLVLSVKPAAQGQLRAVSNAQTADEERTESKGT

What is called pIC50 is the IC50 on a negative log10 scale, so that one unit is a factor of ten. Consider `Cc1nc(N2CCN(C(=O)C3CC3)CC2)nc2ccc(NC(=O)COc3ccc(Cl)cc3)cc12`, for which the results for the pIC50 in data set [1] and in data set [2] were 6.84 and 6.60, respectively.

Regarding `Cc1nc(N2CCN(S(C)(=O)=O)CC2)nc2ccc(NC(=O)COc3ccc(Cl)cc3)cc12`, the pIC50 in data set [1] and in data set [2] was less than 5.00 each time.

As usually defined, the solubility is the concentration that dissolves in the medium under given conditions. In the case of `Cc1nc(N2CCN(C3CCOCC3)CC2)nc2ccc(NC(=O)COc3ccc(Cl)cc3)cc12`, the solubility in data set [3] (setting [6]) was 15 µM (≈ 7.44 µg/mL). The pIC50 in data set [1] was 6.94; in data set [2], 7.35. Besides, the remaining at 0.5 h, 10 µM was 39% in data set [4] and 1% in data set [5].

As to `Cc1nc(N2CCN(C(=O)C(C)C)CC2)nc2ccc(NC(=O)COc3ccc(OC(F)(F)F)cc3)cc12`, the pIC50 in data set [1] was 7.48; in data set [2], 7.44.

With `Cc1nc(N2CCN(C3CCOCC3)CC2)nc2ccc(NC(=O)COc3ccc(OC(F)(F)F)cc3)cc12`, the pIC50 in data set [1] is 7.51; in data set [2] it was 8.15.

In the case of `CCC1(O)CCN(c2nc(C)c3cc(NC(=O)COc4ccc(Cl)cc4)ccc3n2)CC1`, the pIC50 is 6.42 in data set [1] and 6.68 in data set [2].

`Cc1nc(N2CCN(C(=O)c3ccccc3)CC2)nc2ccc(NC(=O)COc3ccc(Cl)cc3)cc12`: the pIC50 in data set [1] was less than 5.00; in data set [2], 5.14.

Consider `Cc1nc(N2CCC(N3CCCC3)CC2)nc2ccc(NC(=O)C(C)(C)Oc3ccc(Cl)cc3)cc12`, for which the pIC50 in data set [1] and in data set [2] was less than 5.00 in each case.

`Cc1nc(N2CCC(N)CC2)nc2ccc(NC(=O)COc3ccc(Cl)cc3)cc12`: the pIC50 in data set [1] was 6.21; in data set [2], 6.82.

With `Cc1nc(N2CCC(O)(c3cccc(F)c3)CC2)nc2ccc(NC(=O)COc3ccc(OC(F)(F)F)cc3)cc12`, the figures for the pIC50 in data set [1] and in data set [2] were 7.00 and 6.20, respectively.

For the molecule `Cc1nc(N2CCN(C3CCCC3)CC2)nc2ccc(NC(=O)COc3ccc(Cl)cc3)cc12`, the pIC50 was 6.82 in data set [1] and 7.02 in data set [2].

In data set [2], `CCN1CCN(c2nc(C)c3cc(NC(=O)COc4ccc(Cl)cc4)ccc3n2)CC1` showed a pIC50 of 6.16.

`Cc1nc(N2CCCCC2)nc2ccc(NC(=O)COc3ccc(Cl)cc3)cc12`: the figures for the negative-log IC50 (pIC50) in data set [1] and in data set [2] were 6.52 and 6.74, respectively.

Take `Cc1nc(N2CCC(O)(c3ccc(F)cn3)CC2)nc2ccc(NC(=O)COc3ccc(OC(F)(F)F)cc3)cc12`: the results for the pIC50 in data set [1] and in data set [2] were 7.23 and 6.67, respectively.

`Cc1nc(N2CCC(O)CC2)nc2ccc(NC(=O)C(C)(C)Oc3ccc(Cl)cc3)cc12`: the pIC50 in data set [1] and in data set [2] was less than 5.00 in each case.

Consider `Cc1nc(N2CCN(C(=O)C3CC3)CC2)nc2ccc(NC(=O)COc3ccc(OC(F)(F)F)cc3)cc12`, for which, in data set [3] (setting [6]), the solubility stood at 8 µM (≈ 4.24 µg/mL). The negative-log IC50 (pIC50) in data set [1] was 7.52; in data set [2], 7.31. Besides, the remaining at 0.5 h, 10 µM in data set [4] was 59%; in data set [5], 43%.

Turning to `COCC(=O)N1CCN(c2nc(C)c3cc(NC(=O)COc4ccc(Cl)cc4)ccc3n2)CC1`, the pIC50 in data set [1] was 6.53; in data set [2], 6.67.

In the case of `Cc1nc(N2CCC(O)(c3ccc(F)cc3)CC2)nc2ccc(NC(=O)COc3ccc(OC(F)(F)F)cc3)cc12`, the negative-log IC50 (pIC50) in data set [1] is 7.26; in data set [2] it was 6.82.

In the case of `Cc1nc(N2CCN(CC(C)(C)C)CC2)nc2ccc(NC(=O)COc3ccc(Cl)cc3)cc12`, the negative-log IC50 (pIC50) in data set [1] was 6.61; in data set [2], 6.11.

For `Cc1nc(N2CCN(C(=O)C3CCCCC3)CC2)nc2ccc(NC(=O)COc3ccc(Cl)cc3)cc12`, the results for the pIC50 in data set [1] and in data set [2] were 5.99 and 6.94, respectively.

Consider `Cc1nc(N2CCC(C(=O)NC(C)C)CC2)nc2ccc(NC(=O)COc3ccc(OC(F)(F)F)cc3)cc12`, for which the pIC50 was 8.05 in data set [1] and 7.77 in data set [2].

Turning to `Cc1nc(N2CCC(O)(c3ccccc3)CC2)nc2ccc(NC(=O)COc3ccc(OC(F)(F)F)cc3)cc12`, the negative-log IC50 (pIC50) in data set [1] was 7.17; in data set [2], 6.45.

As to `Cc1nc(N2CCC(C(=O)N(C)C)CC2)nc2ccc(NC(=O)COc3ccc(OC(F)(F)F)cc3)cc12`, the pIC50 is 7.74 in data set [1] and 7.33 in data set [2].

In the case of `Cc1nc(N2CCC(NC(=O)C(C)C)CC2)nc2ccc(NC(=O)COc3ccc(Cl)cc3)cc12`, the solubility in data set [3] (setting [6]) came out at 205 µM (≈ 102 µg/mL). Moreover, the pIC50 was 7.27 in data set [1] and 7.82 in data set [2]. For the same molecule, the remaining at 0.5 h, 10 µM in data set [4] stood at 23%; in data set [5], 9%.

On to `Cc1nc(N2CCN(C(=O)C(C)C)CC2)nc2ccc(NC(=O)COc3ccc(Cl)cc3)cc12`, for which the figures for the pIC50 in data set [1] and in data set [2] were 7.04 and 6.65, respectively.

Regarding `Cc1nc(N2CCC(C)(O)CC2)nc2ccc(NC(=O)COc3ccc(Cl)cc3)cc12`, the pIC50 in data set [1] was 6.08; in data set [2], 6.63.

Regarding `Cc1nc(N2CCC(NC(=O)NC(C)C)CC2)nc2ccc(NC(=O)COc3ccc(Cl)cc3)cc12`, in data set [3] (buffer), the solubility result is “Insoluble”. Moreover, the results for the pIC50 in data set [1] and in data set [2] were 8.40 and 8.15, respectively.

For `COC1CCN(c2nc(C)c3cc(NC(=O)COc4ccc(Cl)cc4)ccc3n2)CC1`, the pIC50 in data set [1] was 6.74; in data set [2], 6.67.

With `Cc1nc(N2CCC(C(N)=O)CC2)nc2ccc(NC(=O)COc3ccc(OC(F)(F)F)cc3)cc12`, the pIC50 in data set [1] is 7.49; in data set [2], 7.64.

For `Cc1nc(N2CCC(O)(C3CCCCC3)CC2)nc2ccc(NC(=O)COc3ccc(OC(F)(F)F)cc3)cc12`, the figures for the pIC50 in data set [1] and in data set [2] were 6.81 and 6.49, respectively.

As to `Cc1nc(N2CCC(C(=O)NC3CC3)CC2)nc2ccc(NC(=O)COc3ccc(OC(F)(F)F)cc3)cc12`, the pIC50 was 8.52 in data set [1] and 8.05 in data set [2].

Regarding `Cc1nc(N2CCN(C(=O)C3CCCC3)CC2)nc2ccc(NC(=O)COc3ccc(Cl)cc3)cc12`, the pIC50 in data set [1] was 6.46; in data set [2], 6.52.

As for `Cc1nc(N2CCC(O)(C3CC3)CC2)nc2ccc(NC(=O)COc3ccc(OC(F)(F)F)cc3)cc12`, the values for the pIC50 in data set [1] and in data set [2] were 7.48 and 7.00, respectively.

With `CCC1(O)CCN(c2nc(C)c3cc(NC(=O)COc4ccc(OC(F)(F)F)cc4)ccc3n2)CC1`, the pIC50 in data set [1] is 7.23; in data set [2] it was 6.94.

For `Cc1nc(N2CCN(C)CC2)nc2ccc(NC(=O)COc3ccc(Cl)cc3)cc12`, the values for the pIC50 in data set [1] and in data set [2] were 5.42 and 6.66, respectively.

In the case of `Cc1nc(N2CCC(N3CCCC3)CC2)nc2ccc(NC(=O)COc3ccc(OC(F)(F)F)cc3)cc12`, the negative-log IC50 (pIC50) is 6.92 in data set [1] and 7.51 in data set [2].

Regarding `Cc1nc(N2CCN(C(=O)C3CCC3)CC2)nc2ccc(NC(=O)COc3ccc(Cl)cc3)cc12`, the negative logarithm of the IC50 (pIC50) in data set [1] was 6.80; in data set [2], 6.49.

`Cc1nc(N2CCC(N)CC2)nc2ccc(NC(=O)COc3ccc(OC(F)(F)F)cc3)cc12`: the pIC50 in data set [1] was 7.10; in data set [2] it was 7.66.

As for `Cc1nc(N2CCN(C3CC3)CC2)nc2ccc(NC(=O)COc3ccc(Cl)cc3)cc12`, the pIC50 is 6.46 in data set [1] and 6.57 in data set [2].

Turning to `Cc1nc(N2CCN(C(=O)CC(C)C)CC2)nc2ccc(NC(=O)COc3ccc(Cl)cc3)cc12`, the values for the pIC50 in data set [1] and in data set [2] were 6.80 and 6.85, respectively.

Take `Cc1nc(N2CCC(O)CC2)nc2ccc(NC(=O)COc3ccc(Cl)cc3)cc12`: the pIC50 was 6.79 in data set [1] and 6.82 in data set [2].

The record behind these values is ChEMBL document CHEMBL2016458, “Design and optimization of quinazoline derivatives as melanin concentrating hormone receptor 1 (MCHR1) antagonists” (Bioorg Med Chem Lett, 2012).
